From ChEMBL document CHEMBL1151773, “Synthesis and biological evaluation of amide derivatives of (5,6-dimethoxy-2,3-dihydro-1H-inden-1-yl)acetic acid as anti-inflammatory agents with reduced gastrointestinal ulcerogenecity” (Eur J Med Chem, 2008)

What was measured:
[1] = tested on: Mus musculus; test: Analgesic activity in Swiss albino mouse assessed as inhibition of acetic acid-induced writhing at 100 mg/kg, po administered 60 mins before acetic acid challenge after 5 to 15 mins relative to control; format: functional
Summary of the method: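 Female Swiss albino mice, 20±5 g, fasted overnight with free water access, dosed orally; 1 h later injected i.p. with 1% v/v acetic acid at 0.1 ml/10 g. Writhes (full hind-limb extension) counted for 15 min, starting 5 min after injection; only animals giving 20 or more writhes used. % inhibition = 100(1−Wt/Wc) vs control group mean; six animals per group.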

[2] = tested on: Rattus norvegicus; test: Antiinflammatory activity in Wistar rat assessed as inhibition of carrageenan-induced hind paw edema volume at 100 mg/kg, po administered 60 mins before carrageenan challenge after 24 hrs relative to control; format: functional
[3] = tested on: Rattus norvegicus; test: Antiinflammatory activity in Wistar rat assessed as inhibition of carrageenan-induced hind paw edema volume at 100 mg/kg, po administered 60 mins before carrageenan challenge after 6 hrs relative to control; format: functional
[4] = tested on: Rattus norvegicus; test: Antiinflammatory activity in Wistar rat assessed as inhibition of carrageenan-induced hind paw edema volume at 100 mg/kg, po administered 60 mins before carrageenan challenge after 4 hrs relative to control; format: functional
[5] = tested on: Rattus norvegicus; test: Antiinflammatory activity in Wistar rat assessed as inhibition of carrageenan-induced hind paw edema volume at 100 mg/kg, po administered 60 mins before carrageenan challenge after 3 hrs relative to control; format: functional
[6] = tested on: Rattus norvegicus; test: Antiinflammatory activity in Wistar rat assessed as inhibition of carrageenan-induced hind paw edema volume at 100 mg/kg, po administered 60 mins before carrageenan challenge after 1 hr relative to control; format: functional
[7] = tested on: Rattus norvegicus; test: Antiinflammatory activity in Wistar rat assessed as inhibition of carrageenan-induced hind paw edema volume at 100 mg/kg, po administered 60 mins before carrageenan challenge after 2 hrs relative to control; format: functional
[8] = tested on: Rattus norvegicus; test: Antipyretic activity in Wistar rat assessed as change in LPS-induced rectal temperature at 100 mg/kg, po administered 30 mins before LPS challenge after 7 hrs; format: functional
Summary of the method: (§1)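 Adult female Wistar rats, 170±20 g, fasted 24 h, dosed orally at 09:00; 30 min later E. coli 0111:B4 phenol-extracted LPS in apyrogenic saline given i.p. Rectal temperature by telethermometer probe just before and 1–7 h hourly after LPS; temperature index calculated from these readings. n = 6.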

[9] = tested on: Rattus norvegicus; test: Antipyretic activity in Wistar rat assessed as change in LPS-induced rectal temperature at 100 mg/kg, po administered 30 mins before LPS challenge after 6 hrs; format: functional; summary of the method: as §1
[10] = tested on: Rattus norvegicus; test: Antipyretic activity in Wistar rat assessed as change in LPS-induced rectal temperature at 100 mg/kg, po administered 30 mins before LPS challenge after 5 hrs; format: functional; summary of the method: as §1
[11] = tested on: Rattus norvegicus; test: Antipyretic activity in Wistar rat assessed as change in LPS-induced rectal temperature at 100 mg/kg, po administered 30 mins before LPS challenge after 4 hrs; format: functional; summary of the method: as §1
[12] = tested on: Rattus norvegicus; test: Antipyretic activity in Wistar rat assessed as change in LPS-induced rectal temperature at 100 mg/kg, po administered 30 mins before LPS challenge after 2 hrs; format: functional; summary of the method: as §1
[13] = tested on: Rattus norvegicus; test: Antipyretic activity in Wistar rat assessed as change in LPS-induced rectal temperature at 100 mg/kg, po administered 30 mins before LPS challenge after 3 hrs; format: functional; summary of the method: as §1
[14] = tested on: Rattus norvegicus; test: Antipyretic activity in Wistar rat assessed as change in LPS-induced rectal temperature at 100 mg/kg, po administered 30 mins before LPS challenge after 1 hr; format: functional; summary of the method: as §1
[15] = tested on: Rattus norvegicus; test: Gastrointestinal toxicity in Wistar rat assessed as ulcer index at 100 mg/kg, po after 6 hrs; format: organism-based; parameters: dose 100 mg/kg, route oral; details: in vivo
Summary of the method: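 Female Wistar rats, 175±25 g, fasted 24 h, dosed orally once; sacrificed 6 h later by cervical dislocation. Stomach opened along greater curvature, saline-washed, mucosa inspected with a hand lens. Lesions graded I (edema/hyperemia/petechiae), II (hemorrhagic lesions with small erosions), III (deep ulcers); UI = nI + 2nII + 3nIII. Mean ± SEM, n = 6.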

[16] = tested on: Rattus norvegicus; test: Antiarthritic activity in Freund's complete adjuvant challenged Albino rat model assessed as change in body weight at 100 mg/kg, po administered for 14 days daily once starting a day before adjuvant challenge; format: functional; details: 336 h, read-out: INH
[17] = tested on: Rattus norvegicus; test: Antiarthritic activity in Albino rat assessed as inhibition of Freund's complete adjuvant-induced paw volume at 100 mg/kg, po administered for 14 days daily once starting a day before adjuvant challenge measured on day 13; format: functional
Summary of the method: (§2)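 Female albino rats, 160±10 g, six per group, dosed orally once daily for 14 days starting the day before 0.1 ml Freund's complete adjuvant into the right hind paw subplantar surface. Both hind paw volumes, measured up to a mark at the lateral malleolus, taken before and daily after adjuvant.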

[18] = tested on: Rattus norvegicus; test: Antiarthritic activity in Albino rat assessed as inhibition of Freund's complete adjuvant-induced paw volume at 100 mg/kg, po administered for 14 days daily once starting a day before adjuvant challenge measured on day 8; format: functional; summary of the method: as §2
[19] = tested on: Rattus norvegicus; test: Antiarthritic activity in Albino rat assessed as inhibition of Freund's complete adjuvant-induced paw volume at 100 mg/kg, po administered for 14 days daily once starting a day before adjuvant challenge measured on day 3; format: functional; summary of the method: as §2

SMILES: CCCCCNC(=O)CC1CCc2cc(OC)c(OC)cc21 (configuration not stated)
- inhibition in vivo at 100 mg/kg [1]: 71.7%
- inhibition in vivo at 100 mg/kg [2]: 46.7%
- inhibition in vivo at 100 mg/kg [3]: 35.2%
- inhibition in vivo at 100 mg/kg [4]: 40.6%
- inhibition in vivo at 100 mg/kg [5]: 37.7%
- inhibition in vivo at 100 mg/kg [6]: 34.4%
- inhibition in vivo at 100 mg/kg [7]: 34%

SMILES: COc1cc2c(cc1OC)C(CC(=O)N1CCOCC1)CC2 (configuration not stated)
- inhibition in vivo at 100 mg/kg [1]: 23.6%
- inhibition in vivo at 100 mg/kg [2]: 23.3%
- inhibition in vivo at 100 mg/kg [3]: 14.8%
- inhibition in vivo at 100 mg/kg [4]: 13.3%
- inhibition in vivo at 100 mg/kg [5]: 19.6%
- inhibition in vivo at 100 mg/kg [6]: 15.6%
- inhibition in vivo at 100 mg/kg [7]: 14%

SMILES: COc1cc2c(cc1OC)C(CC(=O)NCCO)CC2 (configuration not stated)
- Activity [8]: 0.66 °C
- Activity [9]: 0.65 °C
- Activity [10]: 0.57 °C
- Activity [11]: 0.34 °C
- Activity [12]: -1.93 °C
- Activity [13]: 0.17 °C
- Activity [14]: -0.65 °C
- inhibition in vivo at 100 mg/kg [1]: 29.8%
- inhibition in vivo at 100 mg/kg [2]: 13.3%
- inhibition in vivo at 100 mg/kg [3]: 13%
- inhibition in vivo at 100 mg/kg [4]: 9.37%
- inhibition in vivo at 100 mg/kg [5]: 12.3%
- inhibition in vivo at 100 mg/kg [6]: 0%
- inhibition in vivo at 100 mg/kg [7]: 0%

SMILES: COc1cc2c(cc1OC)C(CC(=O)N1CCNCC1)CC2 (configuration not stated)
- UI [15]: 0
- inhibition in vivo at 100 mg/kg [16]: 3.11 g
- inhibition in vivo at 100 mg/kg [17]: 2.35%
- inhibition in vivo at 100 mg/kg [18]: 28.8%
- inhibition in vivo at 100 mg/kg [19]: 35.3%
- Activity [8]: 0.16 °C
- Activity [9]: 0.19 °C
- Activity [10]: 0.11 °C
- Activity [11]: -0.18 °C
- Activity [12]: -1.23 °C
- Activity [13]: -0.85 °C
- Activity [14]: -0.45 °C
- inhibition in vivo at 100 mg/kg [1]: 68.8%
- inhibition in vivo at 100 mg/kg [2]: 65%
- inhibition in vivo at 100 mg/kg [3]: 33.3%
- inhibition in vivo at 100 mg/kg [4]: 40.6%
- inhibition in vivo at 100 mg/kg [5]: 42%
- inhibition in vivo at 100 mg/kg [6]: 62.5%
- inhibition in vivo at 100 mg/kg [7]: 44%

SMILES: COc1cc2c(cc1OC)C(CC(=O)N1CCCCC1)CC2 (configuration not stated)
- inhibition in vivo at 100 mg/kg [1]: 44.7%
- inhibition in vivo at 100 mg/kg [2]: 40%
- inhibition in vivo at 100 mg/kg [3]: 31.5%
- inhibition in vivo at 100 mg/kg [4]: 32%
- inhibition in vivo at 100 mg/kg [5]: 31.9%
- inhibition in vivo at 100 mg/kg [6]: 18.8%
- inhibition in vivo at 100 mg/kg [7]: 22%

SMILES: COc1cc2c(cc1OC)C(CC(=O)NC(C)C)CC2 (configuration not stated)
- UI [15]: 0
- Activity [8]: 0.59 °C
- Activity [9]: 0.55 °C
- Activity [10]: 0.43 °C
- Activity [11]: 0.19 °C
- Activity [12]: -1.51 °C
- Activity [13]: -0.39 °C
- Activity [14]: -0.41 °C
- inhibition in vivo at 100 mg/kg [1]: 29.3%
- inhibition in vivo at 100 mg/kg [2]: 30%
- inhibition in vivo at 100 mg/kg [3]: 37%
- inhibition in vivo at 100 mg/kg [4]: 39.1%
- inhibition in vivo at 100 mg/kg [5]: 30.4%
- inhibition in vivo at 100 mg/kg [6]: 31.2%
- inhibition in vivo at 100 mg/kg [7]: 37%

SMILES: CCNC(=O)CC1CCc2cc(OC)c(OC)cc21 (configuration not stated)
- inhibition in vivo at 100 mg/kg [1]: 23.6%
- inhibition in vivo at 100 mg/kg [2]: 33.3%
- inhibition in vivo at 100 mg/kg [3]: 20.4%
- inhibition in vivo at 100 mg/kg [4]: 26.6%
- inhibition in vivo at 100 mg/kg [5]: 26.1%
- inhibition in vivo at 100 mg/kg [6]: 15.6%
- inhibition in vivo at 100 mg/kg [7]: 26%

SMILES: CCCCNC(=O)CC1CCc2cc(OC)c(OC)cc21 (configuration not stated)
- inhibition in vivo at 100 mg/kg [1]: 39.4%
- inhibition in vivo at 100 mg/kg [2]: 36.7%
- inhibition in vivo at 100 mg/kg [3]: 24.1%
- inhibition in vivo at 100 mg/kg [4]: 25%
- inhibition in vivo at 100 mg/kg [5]: 27.5%
- inhibition in vivo at 100 mg/kg [6]: 31.2%
- inhibition in vivo at 100 mg/kg [7]: 24%

SMILES: CCCNC(=O)CC1CCc2cc(OC)c(OC)cc21 (configuration not stated)
- inhibition in vivo at 100 mg/kg [1]: 26.9%
- inhibition in vivo at 100 mg/kg [2]: 26.7%
- inhibition in vivo at 100 mg/kg [3]: 22.2%
- inhibition in vivo at 100 mg/kg [4]: 26.6%
- inhibition in vivo at 100 mg/kg [5]: 29%
- inhibition in vivo at 100 mg/kg [6]: 18.8%
- inhibition in vivo at 100 mg/kg [7]: 28%

SMILES: CNC(=O)CC1CCc2cc(OC)c(OC)cc21 (configuration not stated)
- inhibition in vivo at 100 mg/kg [1]: 21.2%
- inhibition in vivo at 100 mg/kg [2]: 33.3%
- inhibition in vivo at 100 mg/kg [3]: 24.1%
- inhibition in vivo at 100 mg/kg [4]: 29.7%
- inhibition in vivo at 100 mg/kg [5]: 29%
- inhibition in vivo at 100 mg/kg [6]: 15.6%
- inhibition in vivo at 100 mg/kg [7]: 30%
